The source made the active and inactive calls. No cut-off for these calls is given here.
How the values were obtained:
Mus musculus [1] = assay: Antitumor activity against mouse advanced Lewis lung carcinoma allografted in ip dosed BDF1 mouse assessed as complete regression of established tumor administered as single dose on day 6 or 7 post-tumor implantation; assay type: functional, organism-based
Outline: (§1)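 BDF1 mice (C57Blk/6 × DBA/2) implanted sc by trocar with Lewis lung tumor fragments of about 40 mg, taken only from bacteriologically sterile donor tumors. Mice bearing tumors of about 400 mg (day 6-7) were selected. Each received a single ip dose on day 7, at or below the LD10 in normal mice. Groups were of 10 mice. Tumor weight was taken from calipers as w = ab²/2, measured at least twice weekly. Matched non-tumor mice served as toxicity controls.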

[2] = Antitumor activity against mouse early Lewis lung carcinoma allografted in BDF1 mouse assessed as increase in host life span at 11 mg/kg, ip administered as single dose on 1 or 2 days post-tumor implantation; assay type: functional; conditions: route intraperitoneal
Outline: (§2)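 Early disease: BDF1 mice carrying sc trocar implants of about 40 mg Lewis lung fragments. One ip dose given on day 1 or 2 after implant, in distilled water or saline, at ≤0.5 ml. Endpoints were % increase in life-span of dying animals and delay in days for the primary tumor to reach 1 g. Untreated controls served as reference.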

Mus musculus [3] = assay: Antitumor activity against mouse advanced Lewis lung carcinoma allografted in ip dosed BDF1 mouse assessed as disease cure administered as single dose on day 6 or 7 post-tumor implantation; assay type: functional, organism-based; outline: as §1
[4] = Antitumor activity against mouse early Lewis lung carcinoma allografted in BDF1 mouse assessed as increase in host life span at 17 mg/kg, ip administered as single dose on 1 or 2 days post-tumor implantation; assay type: functional; conditions: route intraperitoneal
Outline: (§3)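 BDF1 mice (C57Blk/6 × DBA/2) implanted sc by trocar with ~40 mg Lewis lung tumor fragments from bacteriologically sterile donor tumors. Single ip dose on day 1 or 2, as a solution or suspension in water (CMC or gum acacia) or saline (HPC or Tween 80). Read-out is […]. Same-dose toxicity controls were run in nontumor-bearing mice.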

[5] = Ratio of ED50 for antitumor activity against mouse L1210 cells allografted in ip dosed mouse to LD10 for mouse
[6] = Antitumor activity against mouse advanced Lewis lung carcinoma allografted in ip dosed BDF1 mouse assessed as increase in host lifespan administered as single dose on day 6 or 7 post-tumor implantation; assay type: functional
Outline: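 Advanced Lewis lung model: about 40 mg fragments implanted sc by trocar into BDF1 mice, and mice with tumors of about 400 mg (day 6-7) selected. Tumor weight from calipers, w = ab²/2. Agent given as one ip dose in distilled water or physiological saline. Nontumor-bearing mice received matching doses as toxicity controls.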

[7] = Antitumor activity against mouse early Lewis lung carcinoma allografted in ip dosed BDF1 mouse assessed as disease cure administered as single dose on 1 or 2 days post-tumor implantation measured for 80 days post-drug treatment; assay type: functional
Outline: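 BDF1 mice implanted sc by trocar with ~40 mg Lewis lung fragments from sterile donor tumors. A single ip dose was given on day 1 or 2 after implant, in water or saline vehicle. Cures were scored in animals observed for at least 80 days after treatment. Drug-toxicity controls were matched non-tumor-bearing mice monitored for body weight and deaths.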

[8] = Antitumor activity against mouse advanced Lewis lung carcinoma allografted in BDF1 mouse assessed as increase in host life span at 15 mg/kg, ip administered as single dose on 7th day post-tumor implantation; assay type: functional; conditions: route intraperitoneal
Outline: (§4)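 BDF1 mice (C57Blk/6 × DBA/2) implanted sc by trocar with about 40 mg Lewis lung tumor fragments from bacteriologically sterile donors. Advanced-disease groups held tumors of about 400 mg by day 6-7, sized by caliper (w = ab²/2). Single ip injection on day 7, in water or saline vehicle, at or below the LD10 in normal mice. Tumors measured at least twice weekly.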

[9] = Antitumor activity against mouse early Lewis lung carcinoma allografted in BDF1 mouse assessed as time delay in tumor growth at 17 mg/kg, ip administered as single dose on 1 or 2 days post-tumor implantation; assay type: functional; conditions: route intraperitoneal
Outline: (§5)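 BDF1 mice (C57Blk/6 × DBA/2) implanted sc by trocar with ~40 mg Lewis lung tumor fragments from bacteriologically sterile donors. A single ip dose was given on day 1 or 2, as a solution or suspension in water or saline with suspending agent, at ≤0.5 ml. Tumors were measured by caliper at least twice weekly, with weight = ab²/2. Delay was taken as the days for the tumor to reach 1 g.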

[10] = Antitumor activity against mouse early Lewis lung carcinoma allografted in BDF1 mouse assessed as time delay in tumor growth at 11 mg/kg, ip administered as single dose on 1 or 2 days post-tumor implantation; assay type: functional; conditions: route intraperitoneal
Outline: (§6)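 Sc trocar implants of about 40 mg Lewis lung fragments in BDF1 mice. A single ip injection was given on day 1 or 2, in water or physiological saline, at ≤0.5 ml. Tumor size came from caliper length and width as w = ab²/2, measured at least twice weekly. Growth delay is the extra days taken to reach 1 g, compared with untreated controls.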

Mus musculus [11] = assay: Antitumor activity against mouse advanced Lewis lung carcinoma allografted in BDF1 mouse assessed as disease cure at 15 mg/kg, ip administered as single dose on 7th day post-tumor implantation measured for 80 days post-drug treatment; assay type: functional, organism-based; design: dose 15 mg/kg; outline: as §1
[12] = Antitumor activity against mouse early Lewis lung carcinoma allografted in BDF1 mouse assessed as increase in host life span at 10 mg/kg, ip administered as single dose on 1 or 2 days post-tumor implantation; assay type: functional; conditions: route intraperitoneal; outline: as §2
Mus musculus [13] = assay: Antitumor activity against mouse advanced Lewis lung carcinoma allografted in BDF1 mouse assessed as disease cure at 22 mg/kg, ip administered as single dose on 7th day post-tumor implantation measured for 80 days post-drug treatment; assay type: functional, organism-based; design: dose 22 mg/kg; outline: as §1
[14] = Antitumor activity against mouse early Lewis lung carcinoma allografted in BDF1 mouse assessed as time delay in tumor growth at 10 mg/kg, ip administered as single dose on 1 or 2 days post-tumor implantation; assay type: functional; conditions: route intraperitoneal; outline: as §6
[15] = Antitumor activity against mouse early Lewis lung carcinoma allografted in BDF1 mouse assessed as increase in host life span at 15 mg/kg, ip administered as single dose on 1 or 2 days post-tumor implantation; assay type: functional; conditions: route intraperitoneal; outline: as §3
[16] = Antitumor activity against mouse advanced Lewis lung carcinoma allografted in BDF1 mouse assessed as increase in host life span at 22 mg/kg, ip administered as single dose on 7th day post-tumor implantation; assay type: functional; conditions: route intraperitoneal; outline: as §4
[17] = Antitumor activity against mouse early Lewis lung carcinoma allografted in BDF1 mouse assessed as time delay in tumor growth at 15 mg/kg, ip administered as single dose on 1 or 2 days post-tumor implantation; assay type: functional; conditions: route intraperitoneal; outline: as §5
[18] = Antitumor activity against mouse early Lewis lung carcinoma allografted in BDF1 mouse assessed as increase in host life span at 32 mg/kg, ip administered as single dose on 1 or 2 days post-tumor implantation; assay type: functional; conditions: route intraperitoneal; outline: as §3
[19] = Antitumor activity against mouse early Lewis lung carcinoma allografted in BDF1 mouse assessed as increase in host life span at 21 mg/kg, ip administered as single dose on 1 or 2 days post-tumor implantation; assay type: functional; conditions: route intraperitoneal; outline: as §3
[20] = Antitumor activity against mouse early Lewis lung carcinoma allografted in BDF1 mouse assessed as time delay in tumor growth at 32 mg/kg, ip administered as single dose on 1 or 2 days post-tumor implantation; assay type: functional; conditions: route intraperitoneal; outline: as §5
[21] = Antitumor activity against mouse early Lewis lung carcinoma allografted in BDF1 mouse assessed as time delay in tumor growth at 21 mg/kg, ip administered as single dose on 1 or 2 days post-tumor implantation; assay type: functional; conditions: route intraperitoneal; outline: as §5
[22] = Antitumor activity against mouse advanced Lewis lung carcinoma allografted in BDF1 mouse assessed as increase in host life span at 33 mg/kg, ip administered as single dose on 7th day post-tumor implantation; assay type: functional; conditions: route intraperitoneal; outline: as §4
Mus musculus [23] = assay: Antitumor activity against mouse advanced Lewis lung carcinoma allografted in BDF1 mouse assessed as disease cure at 33 mg/kg, ip administered as single dose on 7th day post-tumor implantation measured for 80 days post-drug treatment; assay type: functional, organism-based; design: dose 33 mg/kg; outline: as §1
[24] = Antitumor activity against mouse early Lewis lung carcinoma allografted in BDF1 mouse assessed as time delay in tumor growth at 210 mg/kg, ip administered as single dose on 1 or 2 days post-tumor implantation; assay type: functional; conditions: route intraperitoneal; outline: as §5
[25] = Antitumor activity against mouse early Lewis lung carcinoma allografted in BDF1 mouse assessed as increase in host life span at 315 mg/kg, ip administered as single dose on 1 or 2 days post-tumor implantation; assay type: functional; conditions: route intraperitoneal; outline: as §3
Mus musculus [26] = assay: Antitumor activity against mouse advanced Lewis lung carcinoma allografted in BDF1 mouse assessed as disease cure at 316 mg/kg, ip administered as single dose on 7th day post-tumor implantation measured for 80 days post-drug treatment; assay type: functional, organism-based; design: dose 316 mg/kg; outline: as §1
[27] = Antitumor activity against mouse early Lewis lung carcinoma allografted in BDF1 mouse assessed as increase in host life span at 210 mg/kg, ip administered as single dose on 1 or 2 days post-tumor implantation; assay type: functional; conditions: route intraperitoneal; outline: as §3
[28] = Antitumor activity against mouse early Lewis lung carcinoma allografted in BDF1 mouse assessed as time delay in tumor growth at 315 mg/kg, ip administered as single dose on 1 or 2 days post-tumor implantation; assay type: functional; conditions: route intraperitoneal; outline: as §5
[29] = Antitumor activity against mouse advanced Lewis lung carcinoma allografted in BDF1 mouse assessed as increase in host life span at 316 mg/kg, ip administered as single dose on 7th day post-tumor implantation; assay type: functional; conditions: route intraperitoneal; outline: as §4

Question: What does the source list for `O=NN(CCCl)C(=O)NC1CCC(=O)NC1=O` (configuration not stated)?
Answer: inhibition (Mus musculus [1]): Active; ILS at 11 mg/kg [2]: 32%; Activity (Mus musculus [3]): inactive; ILS at 17 mg/kg [4]: 28%; Ratio [5]: 0.4; ILS [6]: >25%; Activity [7]: 10%; ILS at 15 mg/kg [8]: 49%; Time [9]: 3.8 days; Time [10]: 1.4 days; Activity (Mus musculus [11]): inactive

Question: For `O=NN(CCCl)C(=O)NC1CSCSC1`, which ILS at 10 mg/kg [12] is on record?
Answer: Its ILS at 10 mg/kg is 24%.

Question: What about the inhibition (Mus musculus [1]) of the same compound?
Answer: The inhibition was “Active”.

Question: And the Activity (Mus musculus [13])?
Answer: The Activity was “inactive”.

Question: What about the Time [14] of the same compound?
Answer: Its Time is 3.5 days.

Question: And the Activity (Mus musculus [3])?
Answer: Its Activity is “inactive”.

Question: What about the Ratio [5] of the same compound?
Answer: The Ratio was 0.3.

Question: And the ILS at 15 mg/kg [15]?
Answer: The ILS at 15 mg/kg was 42%.

Question: What about the Activity [7] of the same compound?
Answer: The Activity was 10%.

Question: And the ILS at 22 mg/kg [16]?
Answer: The ILS at 22 mg/kg was 36%.

Question: And the Time [17]?
Answer: Its Time is 4.5 days.

Question: For `O=NN(CCF)C(=O)NC1CCS(=O)(=O)CC1`, which inhibition (Mus musculus [1]) is on record?
Answer: The inhibition was “inactive”.

Question: What about the ILS at 32 mg/kg [18] of the same compound?
Answer: Its ILS at 32 mg/kg is 0%.

Question: And the ILS at 21 mg/kg [19]?
Answer: Its ILS at 21 mg/kg is 18%.

Question: And the Activity (Mus musculus [3])?
Answer: The Activity was “inactive”.

Question: And the Time [20]?
Answer: The Time was 15 days.

Question: What about the Ratio [5] of the same compound?
Answer: The Ratio was 0.3.

Question: What about the ILS [6] of the same compound?
Answer: Its ILS is over 25%.

Question: And the Activity [7]?
Answer: The Activity was 10%.

Question: What about the Time [21] of the same compound?
Answer: Its Time is 8.3 days.

Question: What about the ILS at 33 mg/kg [22] of the same compound?
Answer: Its ILS at 33 mg/kg is 0%.

Question: What about the Activity (Mus musculus [23]) of the same compound?
Answer: The Activity was “inactive”.

Question: What does the source list for `CC(C)(C)[C@H]1CC[C@H](NC(=O)N(CCCl)N=O)CC1`?
Answer: inhibition (Mus musculus [1]): Active; Time [24]: 4.1 days; ILS at 315 mg/kg [25]: 19%; Activity (Mus musculus [3]): inactive; Activity (Mus musculus [26]): inactive; Ratio [5]: 0.6; ILS at 210 mg/kg [27]: 24%; Time [28]: 22 days; Activity [7]: 10%; ILS at 316 mg/kg [29]: 41%

— ChEMBL document CHEMBL3271979, “Inhibition of solid tumors by nitrosoureas. 1. Lewis lung carcinoma” (1977)
